pKi: −log10 of the molar value.
Experiments:
[1] = target: T1, Kappa-type opioid receptor (Homo sapiens, UniProt P41145); assay: Displacement of [3H]U69,593 from human recombinant kappa opioid receptor expressed in CHO cells after 2 hrs by liquid scintillation counting; assay type: cell-based
Method in brief: (§1)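 Membranes from stably transfected hDOR-CHO or hKOR-CHO cells, washed in ice-cold 10 mM Tris-HCl pH 7.4. Binding in 50 mM Tris-HCl pH 7.4 with protease inhibitors, about 30 µg protein per tube. Radioligand about 2 nM against 10 drug concentrations, triplicate, 2 h at 25 °C, GF/B filtration.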

[2] = target: Delta-type opioid receptor (Homo sapiens, UniProt P41143); assay: Displacement of [3H]DADLE from human recombinant delta opioid receptor expressed in recombinant hDOR-CHO cells after 2 hrs by liquid scintillation counting; assay type: cell-based; method in brief: as §1
Delta-type opioid receptor, sequence (P41143 whole entry): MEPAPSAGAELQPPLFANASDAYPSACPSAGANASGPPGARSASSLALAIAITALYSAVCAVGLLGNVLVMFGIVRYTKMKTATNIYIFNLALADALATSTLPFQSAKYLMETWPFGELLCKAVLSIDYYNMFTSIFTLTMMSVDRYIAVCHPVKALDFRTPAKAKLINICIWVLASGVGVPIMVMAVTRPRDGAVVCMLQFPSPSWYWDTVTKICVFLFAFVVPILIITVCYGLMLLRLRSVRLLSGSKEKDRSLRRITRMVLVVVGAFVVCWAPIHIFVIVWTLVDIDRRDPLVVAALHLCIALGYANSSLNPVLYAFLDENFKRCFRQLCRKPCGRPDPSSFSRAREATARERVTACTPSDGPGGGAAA

Mu-type opioid receptor [3] = target: T2, Mu-type opioid receptor (Homo sapiens, UniProt P35372); assay: Displacement of [3H]DAMGO from human recombinant mu opioid receptor expressed in CHO cells after 2 hrs by liquid scintillation counting; assay type: cell-based
T2 sequence (P35372 whole entry): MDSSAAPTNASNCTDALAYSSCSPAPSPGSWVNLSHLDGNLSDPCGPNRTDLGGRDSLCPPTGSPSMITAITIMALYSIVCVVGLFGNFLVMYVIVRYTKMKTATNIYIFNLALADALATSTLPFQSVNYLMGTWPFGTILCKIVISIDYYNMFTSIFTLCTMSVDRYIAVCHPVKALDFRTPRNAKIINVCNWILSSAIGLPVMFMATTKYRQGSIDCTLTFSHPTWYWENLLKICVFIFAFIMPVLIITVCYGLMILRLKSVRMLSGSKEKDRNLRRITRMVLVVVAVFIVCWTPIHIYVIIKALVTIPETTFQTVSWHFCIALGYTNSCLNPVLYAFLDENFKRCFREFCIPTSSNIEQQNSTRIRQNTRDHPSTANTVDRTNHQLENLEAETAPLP

Mu-type opioid receptor [4] = target: T2, Mu-type opioid receptor; assay: Ratio of naloxone Ke to compound Ke for human mu opioid receptor
Homo sapiens [5] = species on record: Homo sapiens; assay: Selectivity ratio Ki for human delta opioid receptor to Ki for human mu opioid receptor
Method in brief: (§2)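 Ki values from radioligand displacement on membranes of stably transfected human receptor CHO cells. […] Incubation 2 h at 25 °C, triplicate, filtration. Ki from pooled logistic IC50 by Cheng-Prusoff; ratio taken against the MOR Ki.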

[6] = target: T1, Kappa-type opioid receptor; conditions: CHO
Mu-type opioid receptor [7] = target: T2, Mu-type opioid receptor; assay: Ratio of morphine Ki to compound Ki for human mu opioid receptor
Homo sapiens [8] = species on record: Homo sapiens; assay: Selectivity ratio Ki for human kappa opioid receptor to Ki for human mu opioid receptor; method in brief: as §2

T1 sequence (P41145 whole entry): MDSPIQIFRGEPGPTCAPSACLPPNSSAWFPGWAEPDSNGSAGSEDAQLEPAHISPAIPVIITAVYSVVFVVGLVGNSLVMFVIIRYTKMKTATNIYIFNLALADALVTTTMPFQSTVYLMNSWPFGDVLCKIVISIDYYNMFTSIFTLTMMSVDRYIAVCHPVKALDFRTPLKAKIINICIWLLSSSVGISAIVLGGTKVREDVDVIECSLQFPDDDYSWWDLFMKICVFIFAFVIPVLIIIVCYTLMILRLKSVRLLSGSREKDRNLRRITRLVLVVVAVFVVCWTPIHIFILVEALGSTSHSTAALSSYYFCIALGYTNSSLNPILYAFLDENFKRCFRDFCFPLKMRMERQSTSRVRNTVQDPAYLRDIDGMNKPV

| Structure (SMILES) | pKi [1] | pKi [2] | pKi (Mu-type opioid receptor [3]) | Ratio Ke (Mu-type opioid receptor [4]) | Ratio Ki (Homo sapiens [5]) | Ke [6] [nM] | Ratio Ki (Mu-type opioid receptor [7]) | Ratio Ki (Homo sapiens [8]) |
| --- | --- | --- | --- | --- | --- | --- | --- | --- |
| CN1C[C@H]2Oc3c(O)cccc3[C@@]23CCC[C@@H]1C3 (relative stereo) | < 4.40 | < 5.28 | 6.21 | – | – | – | – | – |
| CN1C[C@H]2Oc3ccc(O)cc3[C@@]23CCC[C@@H]1C3 (relative stereo) | 5.97 | < 5.28 | 5.82 | – | – | – | – | – |
| Oc1cccc2c1O[C@@H]1CN(CCc3ccccc3)[C@@H]3CCC[C@]21C3 (relative stereo) | 7.29 | 5.91 | 8.96 | 3 | 1200 | 1.79 | 2 | 50 |
| Oc1ccc2c(c1)[C@]13CCC[C@H](C1)N(CCc1ccccc1)C[C@H]3O2 (relative stereo) | 5.91 | 5.90 | 7.17 | – | – | – | – | – |
